Published values of several laboratories.
Lines come from different studies, so protocols differ.
Target: Serine/threonine-protein kinase 17B (STK17B, Homo sapiens, UniProt O94768)
Sequence (O94768 1-372, as in one of the studies): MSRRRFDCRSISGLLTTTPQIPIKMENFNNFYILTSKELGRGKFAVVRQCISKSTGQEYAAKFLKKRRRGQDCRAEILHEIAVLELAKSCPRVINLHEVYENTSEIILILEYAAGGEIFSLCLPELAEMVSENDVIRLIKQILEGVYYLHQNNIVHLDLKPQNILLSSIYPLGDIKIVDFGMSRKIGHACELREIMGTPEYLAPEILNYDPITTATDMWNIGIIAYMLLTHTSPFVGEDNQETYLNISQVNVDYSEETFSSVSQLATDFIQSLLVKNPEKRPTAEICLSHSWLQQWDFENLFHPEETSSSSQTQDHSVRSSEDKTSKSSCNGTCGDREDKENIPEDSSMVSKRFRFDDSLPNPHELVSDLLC

SMILES | read-out | mode | method | tested at | endpoint | result
Cc1nc(N2CC[C@@H](O)C2)ncc1-c1cc(C(F)(F)F)cc2[nH]ncc12 | cell-free assay | – | competition with immobilised ligand | 1 µM | remaining binding | 99%
CN1CC(Oc2cnc(C#N)cc2-c2ccn3nc(NC(=O)C4CC4)cc3c2)C1 | enzyme activity | inhibitor | – | 1 µM | inhibition | -4%
C[C@H](NC(=O)c1cnc2n1[C@](C)(Cc1ccc(C#N)cc1)C(=O)N2c1cc(Cl)c(F)c(Cl)c1)C(=O)NC1(c2ccccn2)CC1 | cell-free assay | – | competition with immobilised ligand | 1 µM | remaining binding | 100%
O=C(CSc1nc2nccnc2c(=O)n1CCc1ccccc1)Nc1nccs1 | enzyme activity | inhibitor | – | 10 µM | inhibition | 11%
Cc1nn(CC(F)(F)F)cc1Nc1nccc(NCc2ccc(S(N)(=O)=O)cc2)n1 | enzyme activity | inhibitor | radiometric | 1 µM | remaining activity | 92%
CCN1CCC2(CC1)NC(=O)c1c(c3ccc(Cl)c(Cl)c3n1C)C2C#N (racemic) | thermal stability | – | DSF | 10 µM | ΔTm | 1 °C
O=C(Nc1cccnn1)N1CC(C/C=C/c2cncc(Oc3ccc(C(F)(F)F)cn3)n2)C1 | cell-free assay | – | competition with immobilised ligand | 1 µM | remaining binding | 100%
Cc1nn(CC(F)(F)F)cc1Nc1ncc(Br)c(NCCc2cnc[nH]2)n1 | enzyme activity | inhibitor | radiometric | 1 µM | remaining activity | 12%
CS(=O)(=O)Nc1cccc(-c2csc(NC(=O)CSc3nc4nccnc4c(=O)n3CCc3ccccc3)n2)c1 | enzyme activity | inhibitor | – | 10 µM | inhibition | 4%
COc1cc(Cl)c(C(=O)N[C@@H](CN[C@H]2CC[C@@H](N)CC2)Cc2ccc(C#N)cc2)cc1-c1ccc(CN[C@H](C)c2ccc(C)cc2)o1 | enzyme activity | inhibitor | – | 1 µM | remaining activity | 94%
NS(=O)(=O)c1ccc(CNc2nc(Nc3cccc(NC(=O)N4CCCC4)c3)ncc2Br)cc1 | enzyme activity | inhibitor | radiometric | 1 µM | remaining activity | 23%
Nc1ncnc2occ(-c3ccc(NC(=O)Nc4cc(C(F)(F)F)ccc4F)cc3)c12 | cell-free assay | – | – | 20 µM | remaining signal | 94%
Cc1nn(CC(F)(F)F)cc1Nc1ncc(Br)c(NCCCNC(=O)C2CCC2)n1 | enzyme activity | inhibitor | radiometric | 1 µM | remaining activity | 5%
Cc1ccc(C(=O)Nc2ccc(CN3CCN(C)CC3)c(C(F)(F)F)c2)cc1C#Cc1cnc2cccnn12 | enzyme activity | – | – | 23.5 nM | remaining activity | 100%
